Data on 30 compounds can be found in ChEMBL document CHEMBL4765352, “Discovery of AdipoRon analogues as novel AMPK activators without inhibiting mitochondrial complex I” (Eur J Med Chem, 2020).

One may read the half-life as the time in which the quantity being followed falls by half.

Data set [1] in a line: Induction of glucose consumption in mouse C2C12 cells at 10 uM measured after 12 hrs by glucose oxidase method (reference value: 100 %). It counts as functional. In outline: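 Differentiated C2C12 myotubes were switched to DMEM containing 2.75 g/L glucose and treated for 12 h at 37 °C, with cell-free blank wells as reference. Glucose left in the medium was measured by the GOD-POD method at 570 nm. Consumption was derived by subtraction and expressed as percentage of the DMSO group.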

For data set [2], the system named is C2C12. The data set can be described thus: Activation of AMPK in mouse C2C12 cells assessed as increase in AMPK phosphorylation at Thr172 residue at 10 uM measured after 2 hrs by Western blot analysis. It counts as cell-based. The conditions noted are these: filed as activator. In outline: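 C2C12 myoblasts differentiated in DMEM with 2% horse serum for 5-7 days until myotubes formed. Treated for 2 h, either at 10 μM or across a concentration range, or at 10 μM over a time course. RIPA lysates (~30 µg protein) blotted for p-AMPK/AMPK and p-ACC/ACC, detected by ECL. The p-AMPK/AMPK ratio is expressed as fold of the DMSO vehicle.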
A general note: Immunoblotting shows a protein as a band on a membrane.

Data set [3] can be described thus: Inhibition of bovine heart mitochondrial complex 1 at 10 uM measured every minute for 2 hrs by microplate reader based assay. It counts as tissue-based, Bos taurus. The conditions noted are these: cattle. In outline:
(§1)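 Bovine heart mitochondria in detergent were captured on a complex I antibody-coated plate for 2 h at room temperature. Phospholipids were added, then complex I solution with compound, rotenone control or DMSO. NADH oxidation was followed as the fall in A340, read every minute for at least 2 h at 30 °C.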

Data set [4] relates to Mus musculus. Nature of the data set: Hypoglycemic activity in 6 hrs fasted normal lean C57BL/6 mouse assessed as reduction in blood glucose level at 100 mg/kg, ig pretreated for 2 hrs followed by glucose challenge and measured up to 90 mins post glucose challenge starting from 120 mins prior to […] by IPGTT. The format is functional, organism-based. The conditions noted are these: time 210.0 min. The essentials: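 C57BL/6 mice (male, 8-10 weeks, n=6 per group) fasted 6 h, then given compound or vehicle intragastrically. Two hours later, 20% glucose was injected i.p. at 2 g/kg. Tail-vein glucose read by glucometer at -120, 0, 20, 40, 60 and 90 min, and net AUC calculated. Doses were 25, 50 and 100 mg/kg.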

Data set [5] deals with A549. The data set can be described thus: Activation of AMPK in human A549 cells harboring mutant LKB1. It counts as cell-based. The note with it: filed as activator.
Data set [6] concerns Mus musculus. The data set can be described thus: Hypoglycemic activity in 6 hrs fasted normal lean C57BL/6 mouse assessed as improved glucose tolerance at 10 mg/kg, ig pretreated for 2 hrs followed by glucose challenge and measured up to 90 mins post glucose challenge starting from 120 mins prior to compound treatment by IPGTT. The note with it: time 210.0 min. It counts as functional, organism-based.

The test system of data set [7] is Mus musculus. The data set can be described thus: Activation of AMPK in normal lean C57BL/6 mouse assessed as increase in phosphorylated ACC level in skeletal muscle at 100 mg/kg, ig administered for 4 weeks by Western blot analysis. The format is functional, organism-based. The note with it: Skeletal muscle tissue. The essentials: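 Male C57BL/6 mice, 9 weeks old, dosed intragastrically once daily for 4 weeks alongside vehicle controls. Heart and skeletal muscle were homogenized in RIPA buffer with protease/phosphatase inhibitors and centrifuged at 10,600 g for 20 min. About 30 µg protein was blotted for p-AMPK and p-ACC and detected by ECL.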

The nature of data set [8]: Inhibition of bovine heart mitochondrial complex 1 at 5 to 20 uM measured every minute for 2 hrs by microplate reader based assay. It counts as tissue-based, Bos taurus. The note with it: cattle, dose 5-20 µM. In outline: as §1
The nature of data set [9]: Metabolic stability in human liver microsomes assessed as compound remaining preincubated for 5 mins followed by NADPH addition and measured up to 45 mins by LC/MS analysis. The format is ADME, Microsome. The note with it: time 50 min, read-out: Stabilty. The essentials: (§2)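 Compound was preincubated with mouse (ICR/CD-1) or human liver microsomes in potassium phosphate buffer at 37 °C for 5 min, then NADPH was added to start the reaction. Samples were quenched with acetonitrile containing tolbutamide internal standard at 0, 5, 15, 30 and 45 min. Parent compound measured by LC/MS; ketanserin served as control.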
A general note: Microsomes from liver hold many membrane-bound enzymes, among them those of drug oxidation.

Data set [10] in a line: Metabolic stability in human liver microsomes assessed as half life preincubated for 5 mins followed by NADPH addition and measured up to 45 mins by LC/MS analysis. The format is ADME, Microsome. The conditions noted are these: time 50 min. In outline: as §2
Data set [11] in a line: Metabolic stability in ICR/CD-1 mouse liver microsomes assessed as compound remaining preincubated for 5 mins followed by NADPH addition and measured up to 45 mins by LC/MS analysis. The format is ADME, Microsome. The conditions noted are these: time 50 min, read-out: Stabilty. In outline: as §2
Data set [12] can be described thus: Metabolic stability in ICR/CD-1 mouse liver microsomes assessed as half life preincubated for 5 mins followed by NADPH addition and measured up to 45 mins by LC/MS analysis. It counts as ADME, Microsome. The note with it: time 50 min. The essentials:
as §2

A short description of data set [13]: Inhibition of mitochondrial complex 1 in human HepG2 cells assessed as increase in ADP/ATP ratio at 0.5 uM. It counts as cell-based. The conditions noted are these: hepg2, 0.5 µM. The essentials:
(§3)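 HepG2 cells treated with 10 μM or 0.5 μM compound, or DMSO. Cellular ADP:ATP and AMP:ATP ratios were measured. Three replicates, given as mean ± SD and compared by Student's t test.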

Data set [14] can be described thus: Inhibition of mitochondrial complex 1 in human HepG2 cells assessed as increase in AMP/ATP ratio at 0.5 uM. It counts as cell-based. The note with it: hepg2, 0.5 µM. The essentials:
as §3

The nature of data set [15]: Metabolic stability in human liver microsomes assessed as intrinsic clearance preincubated for 5 mins followed by NADPH addition and measured up to 45 mins by LC/MS analysis. It counts as ADME, Microsome. The conditions noted are these: time 50 min, read-out: CLH. The essentials: (§4)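 Compound and liver microsomes in preheated potassium phosphate buffer, held at 37 °C for 5 min. Reaction started with NADPH and stopped at 0, 5, 15, 30 and 45 min with acetonitrile containing tolbutamide internal standard. Samples centrifuged at 6000 rpm for 15 min, supernatant analysed by LC/MS. Ketanserin run as assay control. Performed by a contract lab.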

Data set [16] can be described thus: Metabolic stability in ICR/CD-1 mouse liver microsomes assessed as intrinsic clearance preincubated for 5 mins followed by NADPH addition and measured up to 45 mins by LC/MS analysis. The format is ADME, Microsome. The note with it: time 50 min, read-out: CLH. In outline:
as §4

Calls of active or inactive are those of the source. The rule behind the calls is not given here. A value given as a limit tells only on which side of the number the result lay.

Take `CC(C)(Oc1ccc(Cl)cc1)C(=O)N1CCC(NC(=O)Nc2ccc(F)c(Cl)c2)CC1`: the Activity in data set [1] is reported as 116.7%. On the same count and under the same terms, the value for `CC(C)(Oc1ccc(Cl)cc1)C(=O)Nc1ccc(OCc2ccc(F)cc2)cc1` was 107.6%. As to `O=C(COc1ccc(C(=O)c2ccccc2)cc1)NC1CCN(Cc2ccccc2)CC1`, the result in data set [2] and in data set [4] was Active. For the same compound, the Activity in [1] is given as 132.4%. For the same compound, in [3], the “inhibition (INH)” value is given as “Active”. With `CC(C)(Oc1ccc(Cl)cc1)C(=O)N1CCC(NC(=O)Nc2ccc(Br)cc2)CC1`, the Activity in data set [1] is 127.3%. On to `CC(C)(Oc1ccc(Cl)cc1)C(=O)N1CCC(NC(=O)Nc2ccccc2)CC1`, for which the Activity in data set [1] was 118%. In the case of `CC(C)(Oc1ccc(Cl)cc1)C(=O)N1CCC(NC(=O)Nc2ccc(F)cc2)CC1`, in data set [2], the outcome was Active. Besides, the Activity in [1] is given as 119.3%. With `CC(C)(Oc1ccc(Cl)cc1)C(=O)N1CCC(NC(=O)Nc2ccc(Cl)cc2)CC1`, the result in data set [2] was Active. Also, the Activity in data set [1] is 104.1%. `COc1ccc(NC(=O)NC2CCN(C(=O)C(C)(C)Oc3ccc(Cl)cc3)CC2)cc1` returned an Activity in data set [1] of 134.4%.

On to `CC(C)(Oc1ccc(Cl)cc1)C(=O)Nc1ccc(OCc2ccc(Cl)cc2)cc1`, for which, in data set [2], the result was Active. Also, the Activity in data set [1] is 129%. For the compound `CC(C)(Oc1ccc(Cl)cc1)C(=O)Nc1ccc(OCc2ccc(C(=O)O)cc2)cc1`, the Activity in data set [1] was found to be 116.5%.

Turning to `CC(C)(Oc1ccc(Cl)cc1)C(=O)Nc1ccc(OCc2ccc(OC(F)(F)F)cc2)cc1`, the Activity in data set [1] was 133.4%. As to `O[C@@H]1CO[C@H]2[C@@H]1OC[C@H]2Oc1nc2nc(-c3ccc(-c4ccccc4)cc3)c(Cl)cc2[nH]1`, the outcome in data set [2], in data set [5], in [6] and in data set [7] was Active. `CC(C)(Oc1ccc(Cl)cc1)C(=O)N1CCC(NC(=O)Nc2ccc(C(=O)O)cc2)CC1` had an Activity in [1] of 117.7%. On to `CC(C)(Oc1ccc(Cl)cc1)C(=O)N1CCC(NC(=O)Nc2ccc(C(F)(F)F)cc2)CC1`, for which the outcome in data set [2] was Active. This compound returned an Activity in [1] of 137.2%. Also, the “inhibition (INH)” value in data set [8] was “Not Active”.

In turn, `CC(C)(Oc1ccc(Cl)cc1)C(=O)N1CCC(NC(=O)Nc2cccc(C(F)(F)F)c2)CC1` showed an Activity in data set [1] of 91%.

Consider `CC(C)(Oc1ccc(Cl)cc1)C(=O)Nc1ccc(OCc2ccc(Br)cc2)cc1`, for which, in data set [1], the Activity is listed as 112.7%. The same measure, in the same setting: the value for `CC(C)(Oc1ccc(Cl)cc1)C(=O)N1CCC(NC(=O)Nc2ccc(C#N)cc2)CC1` was 116.2%. Still for that read-out and setting: next, `COc1ccc(COc2ccc(NC(=O)C(C)(C)Oc3ccc(Cl)cc3)cc2)cc1`: 134.7%. With `CC(C)(Oc1ccc(Cl)cc1)C(=O)Nc1ccc(OCc2ccc(C(F)(F)F)cc2)cc1`, in data set [1], the Activity is on record as 156.1%. Further, the “inhibition (INH)” value in data set [8] is on record as “Active”. The remaining at 0.75 h in data set [9] turned out to be 93%; in [11], 91%. Moreover, the half-life in [10] and in [12] was above 120 min in each case. In turn, `CC(C)(Oc1ccc(Cl)cc1)C(=O)Nc1ccc(OCc2ccc(C(C)(C)C)cc2)cc1` gave an Activity in [1] of 105.3%. Take `CC(C)(Oc1ccc(Cl)cc1)C(=O)Nc1ccc(OCc2ccc(S(C)(=O)=O)cc2)cc1`: the result in data set [2] was Active. The same compound registered an Activity in data set [1] of 144.4%.

With `COc1ccc(C(=O)C2CCN(C(=O)c3ccc(C(=O)NC4CCN(Cc5ccc(C#N)cc5)CC4)cn3)CC2)cc1`, the “inhibition (INH)” value in data set [13] and in [14] was “Active” in each case.

Consider `COC(=O)c1ccc(COc2ccc(NC(=O)C(C)(C)Oc3ccc(Cl)cc3)cc2)cc1`, for which, in [1], the Activity is recorded as 124.7%. Same read-out and setting: the value for `Cc1ccc(COc2ccc(NC(=O)C(C)(C)Oc3ccc(Cl)cc3)cc2)cc1` was 102.2%. Still for that read-out and setting: the value for `CCOC(=O)c1ccc(NC(=O)NC2CCN(C(=O)C(C)(C)Oc3ccc(Cl)cc3)CC2)cc1` was 126.1%; that for `Cc1ccc(NC(=O)NC2CCN(C(=O)C(C)(C)Oc3ccc(Cl)cc3)CC2)cc1` was 93.7%; that for `CC(C)(Oc1ccc(Cl)cc1)C(=O)N1CCC(NC(=O)Nc2ccccc2C(F)(F)F)CC1` was 116.1%.

For `CC(C)(Oc1ccc(Cl)cc1)C(=O)N1CCC(NC(=O)Nc2ccc([N+](=O)[O-])cc2)CC1`, the Activity in [1] was 115.4%. On to `O=C(c1ccc(F)cc1)C1CCN(CCn2c(=O)[nH]c3ccccc3c2=O)CC1` [KETANSERIN], for which the half-life was determined as 25 min in data set [10] and 21 min in data set [12]. Besides, the CLint scaled in data set [15] was 71 mL/min/kg; in data set [16], 258 mL/min/kg. Compound `CC(C)(Oc1ccc(Cl)cc1)C(=O)N1CCC(NC(=O)Nc2ccc(OC(F)(F)F)cc2)CC1` registered an Activity in [1] of 104.2%.
